The structures appear in SMILES notation. The source made the active and inactive calls. The calls are words filed in the database; no cut-off is given here.

This is an account of results in ChEMBL document CHEMBL3286304, “Cytotoxicity and DNA binding property of the dimers of triphenylethylene-coumarin hybrid with one amino side chain” (Bioorg Med Chem Lett, 2014).

In series [1] the test system is Calf thymus DNA. Description: Binding affinity to calf thymus DNA at 25 degC at pH 7.4 after 10 mins by Stern-Volmer plot analysis. Type of series: nucleic-acid assay. The following applies: Bos taurus. The method in brief:
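Dimer (5.0 × 10^-5 M) titrated with Ct-DNA 0–180 µM in 10 mM phosphate pH 7.4, 50 mM NaCl, 2% DMSO, 25 °C; fluorescence emission near 465 nm, excitation 330–345 nm by compound, slits 5.0 nm; F/F0 versus DNA concentration, Stern–Volmer fitting gives binding constant.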

Series [2] relates to HeLa. The series can be described thus: Antiproliferative activity against human HeLa cells after 48 hrs by MTT assay. Type of series: functional, cell-based.
For series [3], the system named is Calf thymus DNA. The series can be described thus: Binding affinity to calf thymus DNA assessed as hyperchromicity at 50 uM at 25 degC at pH 7.4 after 10 mins by UV-vis spectrophotometry. The settings on record: Bos taurus. Type of series: nucleic-acid assay. The method in brief: (§1)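 Ct-DNA titrated (0–180 µM for some dimers, 0–160 µM for others) into dimer at 5.0 × 10^-5 M in 10 mM phosphate buffer pH 7.4, 50 mM NaCl, 2% DMSO, 25 °C; UV–vis absorption followed at λmax; binding constant K by double inverse method.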

Series [4] concerns Calf thymus DNA. Description: Binding affinity to calf thymus DNA assessed as change in melting temperature at 5 uM after 10 mins by thermal denaturation assay. The settings on record: Bos taurus. Type of series: nucleic-acid assay. The method in brief:
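Melting curves of Ct-DNA (5.0 × 10^-5 M) with or without dimer at 5.0 × 10^-6 M in 1 mM phosphate buffer pH 7.4, 5 mM NaCl, 2% DMSO; heated over roughly 55–85 °C; ΔTm taken relative to DNA alone.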

Series [5] has as its system Calf thymus DNA. The series can be described thus: Binding affinity to calf thymus DNA at 25 degC at pH 7.4 after 10 mins by UV-vis spectrophotometry. The following applies: Bos taurus. Type of series: nucleic-acid assay. The method in brief:
as §1

In series [6] the test system is A549. Description: Antiproliferative activity against human A549 cells after 48 hrs by MTT assay. The following applies: A549, 48 h. Type of series: functional, cell-based.
Series [7] relates to MCF7. The series can be described thus: Antiproliferative activity against human MCF7 cells after 48 hrs by MTT assay. In kind it is functional, cell-based. The following applies: MCF7, 48 h.
Series [8] deals with Calf thymus DNA. Description: Binding affinity to calf thymus DNA assessed as hypsochromic shift at 50 uM at 25 degC at pH 7.4 after 10 mins by UV-vis spectrophotometry. Type of series: nucleic-acid assay. The following applies: Bos taurus. The method in brief:
as §1

Series [9] concerns K562. The series can be described thus: Antiproliferative activity against human K562 cells after 48 hrs by MTT assay. In kind it is functional, cell-based. The following applies: K562, 48 h. In general terms: Tetrazolium assays rely on reduction of a dye to a coloured formazan, in cell work by metabolically active cells.
For series [10], the system named is Calf thymus DNA. Description: Binding affinity to calf thymus DNA assessed as DNA intercalation at 20 uM at pH 7.4 after 10 mins by circular dichroism analysis. The following applies: Bos taurus. In kind it is nucleic-acid assay. In short, it runs like this: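 CD spectra of Ct-DNA (5.0 × 10^-5 M) alone and with dimer at 2.0 × 10^-5 M in 10 mM phosphate buffer pH 7.4, 50 mM NaCl, 2% DMSO, 25 °C.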
On the technique in general: Circular dichroism is the unequal absorption of left and right circularly polarised light.

The nature of series [11]: Cytotoxicity against mouse skull osteoblasts at 40 uM after 48 hrs by MTT assay. In kind it is cell-based. The following applies: osteoblast.
Series [12] can be described thus: Cytotoxicity against mouse skull osteoblasts at 10 uM after 48 hrs by MTT assay. The following applies: osteoblast. In kind it is cell-based.
The nature of series [13]: Cytotoxicity against mouse skull osteoblasts at 100 uM after 48 hrs by MTT assay. Type of series: cell-based. The following applies: osteoblast.
Series [14] can be described thus: Cytotoxicity against mouse skull osteoblasts at 20 uM after 48 hrs by MTT assay. The following applies: osteoblast. Type of series: cell-based.
Series [15] is described as follows: Cytotoxicity against mouse skull osteoblasts at 1 uM after 48 hrs by MTT assay. Type of series: cell-based. The settings on record: osteoblast.

For orientation: IC50 means the point on the concentration scale where inhibition reaches its midpoint. Lower therefore signals higher potency. Broadly, the ΔTm is the change in melting temperature against a reference sample. As for `O=C(CCCCCCCCC(=O)Nc1ccc(-c2c(-c3ccc(OCCN4CCCCC4)cc3)c3ccccc3oc2=O)cc1)Nc1ccc(-c2c(-c3ccc(OCCN4CCCCC4)cc3)c3ccccc3oc2=O)cc1`, the Kb amounted to 2.1 ×10⁴ /M in series [1] and 5.3 ×10⁴ /M in series [5]. In addition, the IC50 in [2], in [6], in [7] and in [9] was above 50 µM in each case. Besides, the values for the Activity in [3] and in [8] were 35% and 1.5 nm, respectively. In addition, the ΔTm in [4] was 2.5 °C. In addition, in [10], the result was Active.

Take `O=C(CCCCCCCCC(=O)Nc1ccc(-c2c(-c3ccc(OCCN4CCCC4)cc3)c3ccccc3oc2=O)cc1)Nc1ccc(-c2c(-c3ccc(OCCN4CCCC4)cc3)c3ccccc3oc2=O)cc1`: the IC50 in series [2] amounted to 42.5 µM; in series [6], 16.9 µM; in [7], 35.9 µM; in series [9], 18.9 µM.

Turning to `O=C(CCCCC(=O)Nc1ccc(-c2c(-c3ccc(OCCN4CCCCC4)cc3)c3ccccc3oc2=O)cc1)Nc1ccc(-c2c(-c3ccc(OCCN4CCCCC4)cc3)c3ccccc3oc2=O)cc1`, the Kb in series [1] is 3.8 ×10⁵ /M; in series [5] it was 1.5 ×10⁵ /M. Moreover, the concentration for half-maximal inhibition (IC50) in series [2] is 34.4 µM; in series [6] it was 27 µM; in series [7], 35.4 µM; in series [9], 23.8 µM. The Activity worked out at 40% in series [3] and 1.5 nm in [8]. In addition, in series [4], the ΔTm came to 5.1 °C. In addition, the outcome in [10] was Active.

Turning to `O=C(CCCCC(=O)Nc1ccc(-c2c(-c3ccc(OCCN4CCCC4)cc3)c3ccccc3oc2=O)cc1)Nc1ccc(-c2c(-c3ccc(OCCN4CCCC4)cc3)c3ccccc3oc2=O)cc1`, the concentration for half-maximal inhibition (IC50) amounted to 36.4 µM in series [2], 22.3 µM in series [6], 37.6 µM in series [7] and 28 µM in [9].

For the molecule `O=C(Nc1ccc(-c2c(-c3ccc(OCCN4CCCC4)cc3)c3ccccc3oc2=O)cc1)c1cccc(C(=O)Nc2ccc(-c3c(-c4ccc(OCCN5CCCC5)cc4)c4ccccc4oc3=O)cc2)c1`, the IC50 in series [2] is 31 µM; in series [6], 15.2 µM; in [7], 29.5 µM; in series [9] it was 15.2 µM.

Regarding `O=C(CC(=O)Nc1ccc(-c2c(-c3ccc(OCCN4CCCC4)cc3)c3ccccc3oc2=O)cc1)Nc1ccc(-c2c(-c3ccc(OCCN4CCCC4)cc3)c3ccccc3oc2=O)cc1`, the concentration for half-maximal inhibition (IC50) in series [2] was determined as 6.49 µM; in series [6] it was 7.73 µM; in series [7], 3.52 µM; in [9] it was 3.23 µM. Further, the Activity is recorded as 14.5% in [11]; -1.3% in series [12]; 27.4% in series [13]; 0.8% in [14]; -10.4% in [15].

As for `O=C(Nc1ccc(-c2c(-c3ccc(OCCN4CCCCC4)cc3)c3ccccc3oc2=O)cc1)c1cccc(C(=O)Nc2ccc(-c3c(-c4ccc(OCCN5CCCCC5)cc4)c4ccccc4oc3=O)cc2)c1`, the values for the Kb in series [1] and in series [5] were 1.3 ×10⁴ /M and 4.8 ×10⁴ /M, respectively. For the same molecule, the IC50 in [2], in series [6], in series [7] and in [9] was above 50 µM throughout. The Activity was 32% in series [3] and 0.5 nm in [8]. In addition, the ΔTm in series [4] stood at 2 °C. Further, in [10], the result was Active.

As to `Nc1ccc(-c2c(-c3ccc(OCCN4CCCCC4)cc3)c3ccccc3oc2=O)cc1`, the IC50 was above 50 µM in [2], above 50 µM in [6], 43.8 µM in series [7] and above 50 µM in [9].

Regarding `Nc1ccc(-c2c(-c3ccc(OCCN4CCCC4)cc3)c3ccccc3oc2=O)cc1`, the IC50 in series [2] is above 50 µM; in [6], above 50 µM; in series [7], 45.7 µM; in series [9], above 50 µM.

As for `O=C(CC(=O)Nc1ccc(-c2c(-c3ccc(OCCN4CCCCC4)cc3)c3ccccc3oc2=O)cc1)Nc1ccc(-c2c(-c3ccc(OCCN4CCCCC4)cc3)c3ccccc3oc2=O)cc1`, the Kb was 6.9 ×10⁵ /M in [1] and 4.5 ×10⁵ /M in series [5]. Further, the half-inhibitory concentration (IC50) stood at 7.82 µM in [2], 8.44 µM in series [6], 8.57 µM in series [7] and 0.98 µM in series [9]. The Activity in series [11] was 20.1%; in series [3], 47%; in series [12] it was 0.3%; in series [13] it was 36.2%; in series [14], 0.6%; in series [15], -8.4%. In addition, in series [8], the Activity turned out to be 2 nm. Also, the ΔTm in [4] turned out to be 6 °C. Also, in series [10], the outcome was Active.
